This passage reports inhibition, Activity and IC50 results from ChEMBL document CHEMBL1681789, “New bichalcone analogs as NF-κB inhibitors and as cytotoxic agents inducing Fas/CD95-dependent apoptosis” (Bioorg Med Chem, 2011).

The structures appear in SMILES notation. Activity calls are given as the source filed them. The rule behind the calls is not given here.

One test concerns BV-2. The test is described as follows: Inhibition of NADPH oxidase mediated-ROS production in mouse BV2 cells. Format: cell-based. The method, boiled down: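 Compounds were incubated with 50 µg microglial cell homogenate for 20 min at 37 °C in the dark. Superoxide production was started with 200 µM NADPH, and chemiluminescence was followed for 30 min; the AUC represents ROS production. DPI served as positive control.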

For a further test, the system named is HCT-8. As to the kind of experiment: Cytotoxicity against human HCT8 cells at 20 ug/ml after 3 days. Format: functional, cell-based.
The subject of the next test is KB. As to the kind of experiment: Cytotoxicity against human KB cells at 20 ug/ml after 3 days. Format: functional, cell-based.
A short description of test [1]: Inhibition of Nitric oxide synthase activity in mouse BV2 cells assessed as LPS-induced NO production after 24 hrs by Griess reaction. The settings on record: BV-2, 24 h. Format: cell-based. The method, boiled down:
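Murine BV2 microglia were cultured in DMEM with 5% FBS and given 1–50 µM drug with 0.5 µg/mL LPS. Nitrite accumulated in the medium over 24 h was measured by Griess reagent. IC50 values are means ± SEM from 3–6 experiments on different days using different passages.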
For orientation: Nitrite, measured by Griess reagent, commonly stands in for NO production.

A further test has as its system DU-145. The test is described as follows: Cytotoxicity against human DU145 cells at 20 ug/ml after 3 days. It is filed as functional, cell-based.
The next test concerns A549. The test is described as follows: Cytotoxicity against human A549 cells at 20 ug/ml after 3 days. It is filed as functional, cell-based.

A word on the IC50: it is the midpoint of a concentration-inhibition curve. With `O=C(/C=C/c1ccc2c(c1)OCO2)c1ccc(N2CCN(Cc3cc(C(=O)/C=C/c4ccc5c(c4)OCO5)ccc3O)CC2)cc1`, in the test on BV-2, the inhibition entry is “inactive”. Also, the outcome in the test on HCT-8, in the test with KB, in the test on DU-145 and in the test on A549 was inactive. In addition, in test [1], the IC50 came out at 2.1 µM.
Regarding `COc1cc(C(=O)/C=C/c2sccc2C)cc(CN2CCN(c3ccc(C(=O)/C=C/c4sccc4C)cc3)CC2)c1O`, the inhibition entry in the test on BV-2 is “inactive”. For the same compound, the result with HCT-8, in the test with KB, in the test with DU-145 and with A549 was inactive. The IC50 in test [1] stood at 3.1 µM.
Regarding `O=C(/C=C/c1ccc(Cl)cc1Cl)c1ccc(N2CCN(Cc3cc(C(=O)/C=C/c4ccc(Cl)cc4Cl)ccc3O)CC2)cc1`, the inhibition result with BV-2 was “inactive”. Further, the result in the test with HCT-8, with KB, in the test with DU-145 and with A549 was inactive. In addition, the IC50 in test [1] was 25.7 µM.
`COc1ccc(/C=C/C(=O)c2ccc(N3CCN(Cc4cc(C(=O)/C=C/c5ccc(OC)cc5)cc(OC)c4O)CC3)cc2)cc1`: in the test with BV-2, the inhibition result is “inactive”. Also, the result in the test on HCT-8, in the test on KB, in the test with DU-145 and in the test with A549 was inactive. The IC50 in test [1] worked out at 3.5 µM.
`CC(=O)c1ccc(N2CCN(Cc3cc(C(C)=O)ccc3O)CC2)cc1`: the inhibition entry with BV-2 is “inactive”. Further, the result in the test with HCT-8, in the test with KB, in the test with DU-145 and with A549 was inactive. The IC50 in test [1] was found to be 6.6 µM.
On to `COC(=O)[C@@H](N)CCCNC(=N)N[N+](=O)[O-]` [L-NAME], for which the IC50 in test [1] was 18.9 µM.
With `COc1cc(C(=O)/C=C/c2cccs2)cc(CN2CCN(c3ccc(C(=O)/C=C/c4cccs4)cc3)CC2)c1O`, the inhibition result with BV-2 was “inactive”. In addition, the outcome with HCT-8, with KB, with DU-145 and in the test with A549 was inactive. For the same compound, the IC50 in test [1] is 2.7 µM.
As to `COc1cc(C(C)=O)cc(CN2CCN(c3ccc(C(C)=O)cc3)CC2)c1O`, the inhibition entry in the test on BV-2 was “inactive”. For the same compound, the result in the test on HCT-8, with KB, in the test on DU-145 and with A549 was inactive. Further, the IC50 in test [1] is 15.9 µM.
For the compound `O=C(/C=C/c1ccccc1Cl)c1ccc(N2CCN(Cc3cc(C(=O)/C=C/c4ccccc4Cl)ccc3O)CC2)cc1`, the inhibition entry with BV-2 was “inactive”. In addition, the result with HCT-8, in the test on KB, with DU-145 and in the test with A549 was inactive. For the same compound, the IC50 in test [1] worked out at 30.5 µM.
In the case of `Cc1ccc(/C=C/C(=O)c2ccc(N3CCN(Cc4cc(C(=O)/C=C/c5ccc(C)o5)ccc4O)CC3)cc2)o1`, the inhibition result with BV-2 is “inactive”. Moreover, the result in the test with HCT-8, with KB, in the test with DU-145 and in the test on A549 was inactive. In test [1], the IC50 was determined as 2.4 µM.
As for `Cn1cccc1/C=C/C(=O)c1ccc(N2CCN(Cc3cc(C(=O)/C=C/c4cccn4C)ccc3O)CC2)cc1`, the inhibition entry in the test with BV-2 was “inactive”. Besides, the result in the test with HCT-8, in the test with KB, with DU-145 and with A549 was inactive. In addition, the IC50 in test [1] amounted to 1.2 µM.
